The M2OR odorant receptor database
Positions count from the first letter of the chain named.

Experiments:
Details in all cases: stereoisomer not certain
OR2A7 (Homo sapiens) = biological target: T1, OR2A7 (Homo sapiens) (UniProt Q96R45)
T1 sequence (whole entry): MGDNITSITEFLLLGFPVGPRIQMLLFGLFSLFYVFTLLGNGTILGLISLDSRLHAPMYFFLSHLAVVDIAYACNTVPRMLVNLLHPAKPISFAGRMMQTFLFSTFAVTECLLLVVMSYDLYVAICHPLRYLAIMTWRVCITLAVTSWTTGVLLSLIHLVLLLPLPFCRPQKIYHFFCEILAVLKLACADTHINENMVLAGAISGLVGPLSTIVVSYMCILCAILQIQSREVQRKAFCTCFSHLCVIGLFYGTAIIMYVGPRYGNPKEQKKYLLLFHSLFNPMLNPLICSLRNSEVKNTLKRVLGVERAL
Procedure, shortened: (§1)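 Values were gathered from published papers (main text and supplementary material), with extra details requested from the original authors when needed, and checked for typos and inconsistencies. Each receptor–molecule pair is called responsive (active) if the original authors judged the measured signal statistically different from baseline, and non-responsive (inactive) otherwise. Assay methods varied by source, often transient mammalian cell-line luciferase assays. Recorded details include cell line, G-protein, co-transfected protein and tags.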

OR2A12 (Homo sapiens) = biological target: T2, OR2A12 (Homo sapiens) (UniProt Q8NGT7)
T2 sequence (whole entry): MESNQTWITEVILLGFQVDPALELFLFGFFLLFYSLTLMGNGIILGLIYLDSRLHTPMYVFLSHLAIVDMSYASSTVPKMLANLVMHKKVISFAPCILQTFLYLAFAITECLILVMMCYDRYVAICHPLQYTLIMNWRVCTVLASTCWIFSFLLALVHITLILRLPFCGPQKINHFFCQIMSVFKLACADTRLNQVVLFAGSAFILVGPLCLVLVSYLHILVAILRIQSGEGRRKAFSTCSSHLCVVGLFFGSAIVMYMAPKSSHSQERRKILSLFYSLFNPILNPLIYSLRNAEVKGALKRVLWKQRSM
Procedure, shortened: as §1

OR2A14 (Homo sapiens) = biological target: T3, OR2A14 (Homo sapiens) (UniProt Q96R47)
T3 sequence (whole entry): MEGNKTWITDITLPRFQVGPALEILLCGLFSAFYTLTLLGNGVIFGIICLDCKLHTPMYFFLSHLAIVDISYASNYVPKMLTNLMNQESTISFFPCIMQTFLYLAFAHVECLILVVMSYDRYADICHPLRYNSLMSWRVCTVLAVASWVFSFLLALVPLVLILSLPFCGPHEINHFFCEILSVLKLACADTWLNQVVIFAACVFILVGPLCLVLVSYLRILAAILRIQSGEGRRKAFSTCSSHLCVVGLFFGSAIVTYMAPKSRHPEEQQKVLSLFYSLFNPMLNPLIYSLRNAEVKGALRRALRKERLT
Procedure, shortened: as §1

OR2A2 (Homo sapiens) = biological target: T4, OR2A2 (Homo sapiens) (UniProt Q6IF42)
T4 sequence (whole entry): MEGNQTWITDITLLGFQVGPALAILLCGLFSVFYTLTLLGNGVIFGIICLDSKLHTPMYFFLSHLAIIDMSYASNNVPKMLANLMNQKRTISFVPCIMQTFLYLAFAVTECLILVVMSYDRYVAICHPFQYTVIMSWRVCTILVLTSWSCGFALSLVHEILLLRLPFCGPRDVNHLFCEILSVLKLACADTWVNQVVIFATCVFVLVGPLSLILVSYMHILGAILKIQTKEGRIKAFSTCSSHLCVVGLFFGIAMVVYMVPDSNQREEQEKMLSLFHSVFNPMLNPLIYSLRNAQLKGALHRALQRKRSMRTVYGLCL
Procedure, shortened: as §1

OR2A25 (Homo sapiens) = biological target: T5, OR2A25 (Homo sapiens) (UniProt A4D2G3)
T5 sequence (whole entry): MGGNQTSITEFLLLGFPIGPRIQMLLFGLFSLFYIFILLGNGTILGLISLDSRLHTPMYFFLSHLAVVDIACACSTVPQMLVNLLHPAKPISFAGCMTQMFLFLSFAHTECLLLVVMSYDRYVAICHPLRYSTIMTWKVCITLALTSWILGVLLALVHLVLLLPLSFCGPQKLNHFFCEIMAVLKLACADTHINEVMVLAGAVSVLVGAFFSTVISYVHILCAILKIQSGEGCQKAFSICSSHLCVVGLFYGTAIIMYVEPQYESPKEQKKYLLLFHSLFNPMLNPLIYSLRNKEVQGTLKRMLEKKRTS
Procedure, shortened: as §1

OR2A4 (Homo sapiens) = biological target: T6, OR2A4 (Homo sapiens) (UniProt O95047)
T6 sequence (whole entry): T1 sequence (whole entry) with T9R, C238R, F250V
Procedure, shortened: as §1

OR2A5 (Homo sapiens) = biological target: T7, OR2A5 (Homo sapiens) (UniProt Q96R48)
T7 sequence (whole entry): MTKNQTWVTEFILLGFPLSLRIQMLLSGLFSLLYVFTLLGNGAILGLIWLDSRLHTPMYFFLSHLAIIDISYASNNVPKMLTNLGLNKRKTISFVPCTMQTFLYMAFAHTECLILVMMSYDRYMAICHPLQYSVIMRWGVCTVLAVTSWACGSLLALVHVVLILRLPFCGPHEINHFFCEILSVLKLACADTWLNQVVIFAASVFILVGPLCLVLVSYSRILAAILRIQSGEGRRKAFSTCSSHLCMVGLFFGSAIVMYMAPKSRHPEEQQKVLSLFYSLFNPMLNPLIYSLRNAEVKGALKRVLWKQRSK
Procedure, shortened: as §1

OR2AE1 (Homo sapiens) = biological target: T8, OR2AE1 (Homo sapiens) (UniProt Q8NHA4)
T8 sequence (whole entry): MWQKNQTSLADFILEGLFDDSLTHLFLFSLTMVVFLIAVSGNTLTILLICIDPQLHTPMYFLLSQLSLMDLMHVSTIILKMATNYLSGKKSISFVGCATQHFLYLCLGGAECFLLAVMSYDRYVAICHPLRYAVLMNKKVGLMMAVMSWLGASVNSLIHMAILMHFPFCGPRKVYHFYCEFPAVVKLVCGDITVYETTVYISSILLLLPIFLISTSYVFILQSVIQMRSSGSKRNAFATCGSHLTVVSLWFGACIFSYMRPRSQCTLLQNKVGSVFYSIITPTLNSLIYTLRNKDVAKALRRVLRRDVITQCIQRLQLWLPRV
Procedure, shortened: as §1

OR2AG1 (Homo sapiens) = biological target: T9, OR2AG1 (Homo sapiens) (UniProt Q9H205)
T9 sequence (whole entry): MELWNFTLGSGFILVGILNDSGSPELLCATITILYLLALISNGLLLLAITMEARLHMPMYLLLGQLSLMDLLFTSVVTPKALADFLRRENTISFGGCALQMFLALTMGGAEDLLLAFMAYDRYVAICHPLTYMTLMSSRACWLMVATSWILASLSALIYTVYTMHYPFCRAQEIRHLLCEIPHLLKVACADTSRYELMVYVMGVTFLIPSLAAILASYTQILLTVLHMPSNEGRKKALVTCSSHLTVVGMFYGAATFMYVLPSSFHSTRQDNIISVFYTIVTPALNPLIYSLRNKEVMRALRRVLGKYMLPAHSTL
Procedure, shortened: as §1

OR2AG2 (Homo sapiens) = biological target: T10, OR2AG2 (Homo sapiens) (UniProt A6NM03)
T10 sequence (whole entry): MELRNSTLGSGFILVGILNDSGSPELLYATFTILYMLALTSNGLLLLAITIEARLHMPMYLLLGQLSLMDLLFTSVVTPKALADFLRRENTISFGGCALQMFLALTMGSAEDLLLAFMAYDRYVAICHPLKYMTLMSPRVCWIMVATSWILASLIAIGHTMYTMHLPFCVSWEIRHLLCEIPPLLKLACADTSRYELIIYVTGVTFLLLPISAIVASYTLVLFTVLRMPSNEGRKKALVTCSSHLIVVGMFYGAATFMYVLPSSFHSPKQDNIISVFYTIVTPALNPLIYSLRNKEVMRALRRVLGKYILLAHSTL
Procedure, shortened: as §1

OR2AJ1 (Homo sapiens) = biological target: T11, OR2AJ1 (Homo sapiens) (UniProt Q8NGZ0)
T11 sequence (whole entry): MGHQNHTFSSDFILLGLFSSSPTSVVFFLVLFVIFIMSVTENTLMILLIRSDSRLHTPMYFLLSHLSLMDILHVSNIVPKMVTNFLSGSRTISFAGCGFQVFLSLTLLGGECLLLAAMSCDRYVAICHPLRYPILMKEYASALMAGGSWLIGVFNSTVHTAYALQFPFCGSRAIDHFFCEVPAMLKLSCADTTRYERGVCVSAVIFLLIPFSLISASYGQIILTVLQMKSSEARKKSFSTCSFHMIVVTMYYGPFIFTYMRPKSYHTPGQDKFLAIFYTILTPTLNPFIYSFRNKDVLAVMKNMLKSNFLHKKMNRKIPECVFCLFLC
Procedure, shortened: as §1

OR2AK2 (Homo sapiens) = biological target: T12, OR2AK2 (Homo sapiens) (UniProt Q8NG84)
T12 sequence (whole entry): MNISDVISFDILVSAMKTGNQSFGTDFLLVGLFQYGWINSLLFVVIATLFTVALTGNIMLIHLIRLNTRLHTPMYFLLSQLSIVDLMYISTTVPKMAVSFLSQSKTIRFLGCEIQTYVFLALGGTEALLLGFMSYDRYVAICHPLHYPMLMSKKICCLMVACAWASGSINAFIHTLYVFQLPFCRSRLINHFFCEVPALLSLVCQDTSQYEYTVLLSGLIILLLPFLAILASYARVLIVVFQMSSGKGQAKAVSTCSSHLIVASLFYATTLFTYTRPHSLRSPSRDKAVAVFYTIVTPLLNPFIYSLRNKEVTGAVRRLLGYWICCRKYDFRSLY
Procedure, shortened: as §1

OR2AP1 (Homo sapiens) = biological target: T13, OR2AP1 (Homo sapiens) (UniProt Q8NGE2)
T13 sequence (whole entry): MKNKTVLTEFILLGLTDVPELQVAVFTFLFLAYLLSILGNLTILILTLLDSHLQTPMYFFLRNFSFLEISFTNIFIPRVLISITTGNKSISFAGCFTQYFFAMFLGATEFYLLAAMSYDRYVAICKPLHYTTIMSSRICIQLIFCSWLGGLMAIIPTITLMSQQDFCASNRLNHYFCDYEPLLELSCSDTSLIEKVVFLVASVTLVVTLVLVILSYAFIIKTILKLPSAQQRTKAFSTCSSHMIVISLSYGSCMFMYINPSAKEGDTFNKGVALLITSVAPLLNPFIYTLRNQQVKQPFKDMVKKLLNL
Procedure, shortened: as §1

OR2AT4 (Homo sapiens) = biological target: T14, OR2AT4 (Homo sapiens) (UniProt A6NND4)
T14 sequence (whole entry): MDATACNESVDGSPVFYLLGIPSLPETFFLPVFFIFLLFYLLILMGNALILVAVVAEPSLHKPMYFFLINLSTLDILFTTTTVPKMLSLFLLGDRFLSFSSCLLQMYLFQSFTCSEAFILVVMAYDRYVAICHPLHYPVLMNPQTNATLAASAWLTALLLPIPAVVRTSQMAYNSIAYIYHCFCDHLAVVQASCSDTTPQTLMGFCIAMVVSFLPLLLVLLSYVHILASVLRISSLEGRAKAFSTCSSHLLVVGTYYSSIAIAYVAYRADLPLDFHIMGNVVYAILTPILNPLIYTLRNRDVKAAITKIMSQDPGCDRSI
Procedure, shortened: as §1

OR2B11 (Homo sapiens) = biological target: T15, OR2B11 (Homo sapiens) (UniProt Q5JQS5)
T15 sequence (whole entry): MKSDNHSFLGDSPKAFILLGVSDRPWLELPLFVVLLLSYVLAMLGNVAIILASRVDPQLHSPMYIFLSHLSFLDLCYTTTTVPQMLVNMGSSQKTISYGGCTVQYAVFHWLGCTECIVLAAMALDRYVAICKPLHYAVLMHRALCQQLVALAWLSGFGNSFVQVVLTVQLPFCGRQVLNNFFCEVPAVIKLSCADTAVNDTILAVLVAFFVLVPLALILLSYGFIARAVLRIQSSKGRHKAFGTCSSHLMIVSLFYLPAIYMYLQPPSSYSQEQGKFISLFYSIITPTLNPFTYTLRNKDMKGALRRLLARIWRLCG
Procedure, shortened: as §1

OR2B2 (Homo sapiens) = biological target: T16, OR2B2 (Homo sapiens) (UniProt Q9GZK3)
T16 sequence (whole entry): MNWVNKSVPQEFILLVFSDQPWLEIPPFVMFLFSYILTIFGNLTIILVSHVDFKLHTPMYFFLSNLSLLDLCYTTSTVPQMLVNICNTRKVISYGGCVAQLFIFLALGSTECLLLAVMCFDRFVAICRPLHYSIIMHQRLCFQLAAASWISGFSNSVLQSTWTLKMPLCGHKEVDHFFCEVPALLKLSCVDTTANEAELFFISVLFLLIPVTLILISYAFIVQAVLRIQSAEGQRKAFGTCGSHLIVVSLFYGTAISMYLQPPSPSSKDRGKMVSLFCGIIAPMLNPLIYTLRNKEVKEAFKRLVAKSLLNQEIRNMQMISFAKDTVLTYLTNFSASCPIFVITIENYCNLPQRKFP
Procedure, shortened: as §1

Measured: odorant receptor agonist call

CCCCCCCCO
inactive: OR2A7 (Homo sapiens)

CCC(C)CO (stereo not given)
inactive: OR2A7 (Homo sapiens)

CCCCC(=O)C(C)=O
inactive: OR2A7 (Homo sapiens)

CC(CO)CS (stereo not given)
inactive: all assays above

CCCCCCCCCCCCCCCCCC(=O)OC
inactive: OR2A7 (Homo sapiens)
